According to ChEMBL document CHEMBL1152312, “Neopyrrolomycins with broad spectrum antibacterial activity” (2009):
In brackets after ≈: the same amount, converted by molar mass. Activity calls are given as the source filed them. No cut-off for these calls is given here.

Tests used:
Pseudomonas aeruginosa [1] = assay: Antibacterial activity against Pseudomonas aeruginosa 1473 by microdilution method; type: functional
In short: (§1)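 MIC values from CLSI broth microdilution. Strains came from the ATCC collection and from clinical isolates.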

Escherichia coli [2] = assay: Antibacterial activity against Escherichia coli 25922 by microdilution method; type: functional
In short: (§2)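 MIC determined by CLSI broth microdilution; organisms were ATCC strains and clinical isolates.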

Escherichia coli [3] = assay: Antibacterial activity against Escherichia coli 1411 by microdilution method; type: functional; in short: as §2
Klebsiella pneumoniae [4] = assay: Antibacterial activity against Klebsiella pneumoniae 4352 by microdilution method; type: functional; in short: as §2
Staphylococcus aureus [5] = assay: Antibacterial activity against methicillin-resistant Staphylococcus aureus 43300 by microdilution method; type: functional; in short: as §1
Staphylococcus aureus [6] = assay: Antibacterial activity against methicillin-sensitive Staphylococcus aureus 6538 by microdilution method; type: functional; in short: as §1
Staphylococcus aureus [7] = assay: Antibacterial activity against methicillin-sensitive Staphylococcus aureus 29213 by microdilution method; type: functional; in short: as §1
Pseudomonas aeruginosa [8] = assay: Antibacterial activity against Pseudomonas aeruginosa 27853 by microdilution method; type: functional; in short: as §2
Streptococcus pneumoniae [9] = assay: Antibacterial activity against Streptococcus pneumoniae 49619 by microdilution method; type: functional; in short: as §2
Enterococcus faecium [10] = assay: Antibacterial activity against vancomycin-resistant Enterococcus faecium 700221 by microdilution method; type: functional; in short: as §1
Staphylococcus aureus [11] = assay: Antibacterial activity against methicillin-sensitive Staphylococcus aureus 100 ATCC 29213 by microdilution method; type: functional; in short: as §1
Staphylococcus aureus [12] = assay: Antibacterial activity against methicillin-resistant Staphylococcus aureus 1137 by microdilution method; type: functional; in short: as §1
Staphylococcus aureus [13] = assay: Antibacterial activity against methicillin-resistant Staphylococcus aureus 2170 by microdilution method; type: functional; in short: as §1
Staphylococcus aureus [14] = assay: Antibacterial activity against vancomycin-intermediate Staphylococcus aureus 2012 by microdilution method; type: functional; in short: as §1
Staphylococcus aureus [15] = assay: Antibacterial activity against vancomycin-intermediate Staphylococcus aureus 2018 by microdilution method; type: functional; in short: as §1
Staphylococcus aureus [16] = assay: Antibacterial activity against Linezolid, methicillin-resistant Staphylococcus aureus 1725 by microdilution method; type: functional; in short: as §1
Staphylococcus aureus [17] = assay: Antibacterial activity against Linezolid, methicillin-resistant Staphylococcus aureus 1651 by microdilution method; type: functional; in short: as §1
Staphylococcus aureus [18] = assay: Antibacterial activity against community-acquired Staphylococcus aureus 2144 by microdilution method; type: functional; in short: as §1
[19] = system: Staphylococcus epidermidis; assay: Antibacterial activity against methicillin-sensitive Staphylococcus epidermidis 1597 by microdilution method; type: functional; in short: as §1
[20] = system: Staphylococcus epidermidis; assay: Antibacterial activity against methicillin-resistant Staphylococcus epidermidis 1452 by microdilution method; type: functional; in short: as §1
[21] = system: Staphylococcus epidermidis; assay: Antibacterial activity against Staphylococcus epidermidis 495 by microdilution method; type: functional; in short: as §1
Enterococcus faecalis = assay: Antibacterial activity against vancomycin-resistant Enterococcus faecalis 846 by microdilution method; type: functional; in short: as §1
Enterococcus faecium [22] = assay: Antibacterial activity against vancomycin-sensitive Enterococcus faecium 843 by microdilution method; type: functional; in short: as §1
Enterococcus faecium [23] = assay: Antibacterial activity against vancomycin-resistant Enterococcus faecium 1254 by microdilution method; type: functional; in short: as §1
Streptococcus pneumoniae [24] = assay: Antibacterial activity against penicillin-susceptible Streptococcus pneumoniae 866 by microdilution method; type: functional; in short: as §1
Streptococcus pneumoniae [25] = assay: Antibacterial activity against penicillin-resistant Streptococcus pneumoniae 940 by microdilution method; type: functional; in short: as §1
Streptococcus pneumoniae [26] = assay: Antibacterial activity against penicillin-resistant Streptococcus pneumoniae 748 by microdilution method; type: functional; in short: as §1
Streptococcus pneumoniae [27] = assay: Antibacterial activity against quinolone-resistant Streptococcus pneumoniae 376 by microdilution method; type: functional; in short: as §1
Streptococcus pneumoniae [28] = assay: Antibacterial activity against quinolone-resistant Streptococcus pneumoniae 379 by microdilution method; type: functional; in short: as §1
Streptococcus pneumoniae [29] = assay: Antibacterial activity against multidrug-resistant Streptococcus pneumoniae 933 by microdilution method; type: functional; in short: as §1
Streptococcus pneumoniae [30] = assay: Antibacterial activity against Streptococcus pneumoniae 1195 ATCC 49619 by microdilution method; type: functional; in short: as §1
Streptococcus pyogenes = assay: Antibacterial activity against Streptococcus pyogenes 723 by microdilution method; type: functional; in short: as §1
Streptococcus agalactiae = assay: Antibacterial activity against Streptococcus agalactiae 2033 by microdilution method; type: functional; in short: as §1
Moraxella catarrhalis = assay: Antibacterial activity against Moraxella catarrhalis 557 by microdilution method; type: functional; in short: as §1
Haemophilus influenzae [31] = assay: Antibacterial activity against ampicillin-resistant Haemophilus influenzae 1742 by microdilution method; type: functional; in short: as §1
Haemophilus influenzae [32] = assay: Antibacterial activity against Haemophilus influenzae 1224 ATCC 49247 by microdilution method; type: functional; in short: as §1
[33] = system: Haemophilus parainfluenzae; assay: Antibacterial activity against Haemophilus parainfluenzae 2319 ATCC 7901 by microdilution method; type: functional; in short: as §1
Escherichia coli [34] = assay: Antibacterial activity against Escherichia coli 102 ATCC 25922 by microdilution method; type: functional; in short: as §1
Escherichia coli [35] = assay: Antibacterial activity against extended spectrum beta-lactamase-producing Escherichia coli 2269 by microdilution method; type: functional; in short: as §1
Klebsiella pneumoniae [36] = assay: Antibacterial activity against Klebsiella pneumoniae 2239 by microdilution method; type: functional; in short: as §1
Klebsiella pneumoniae [37] = assay: Antibacterial activity against ampicillin beta-lactamase, multidrug-resistant Klebsiella pneumoniae 2262 by microdilution method; type: functional; in short: as §1
Serratia marcescens = assay: Antibacterial activity against Serratia marcescens 1635 by microdilution method; type: functional; in short: as §1
HepG2 = assay: Cytotoxicity against human HepG2 cells assessed as effect on cell viability at 8 ug/mL after 48 hrs by celltiter glow assay; type: functional, cell-based
In short: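 HepG2 cells were kept in MEM with 10% heat-inactivated FBS, 0.10 mM nonessential amino acids and 1 mM sodium pyruvate at 37 °C and 5% CO2. Cells were seeded at 1.25 × 10^5 cells/mL 24 h before dosing. Compounds were dissolved in DMSO and tested at 0.6–128 µg/mL with 1% DMSO final for 48 h. Viability was read by CellTiter-Glo luminescence as a percentage of the DMSO control.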

NHDF = assay: Cytotoxicity against NHDF cells after 48 hrs by celltiter glow assay; type: functional; conditions: Homo sapiens
In short: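 Fibroblasts kept at 37 °C, 5% CO2 in FGM-2 medium, passage ≤16. Seeded at 1.25 × 10^5 cells/mL 24 h before dosing. Compounds dissolved in DMSO, tested 0.6–128 µg/mL at 1% final DMSO for 48 h. Viability by CellTiter-Glo luminescence, expressed as percent of DMSO control.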

What does the source list for `Oc1cc(Cl)c(Cl)c(Cl)c1-n1cc(Cl)c(Cl)c1Cl` [NEOPYRROLOMYCIN B]?
MIC90 (Pseudomonas aeruginosa [1]): 16 µg/mL (≈ 43.7 µM); MIC90 (Escherichia coli [2]): 16 µg/mL (≈ 43.7 µM); MIC90 (Escherichia coli [3]): 16 µg/mL (≈ 43.7 µM); MIC90 (Klebsiella pneumoniae [4]): 16 µg/mL (≈ 43.7 µM); MIC90 (Staphylococcus aureus [5]): 0.125 µg/mL (≈ 0.342 µM); MBC (Staphylococcus aureus [6]): 2 µg/mL (≈ 5.47 µM); MIC90 (Staphylococcus aureus [6]): 0.25 µg/mL (≈ 0.683 µM); MIC90 (Staphylococcus aureus [7]): 0.5 µg/mL (≈ 1.37 µM); MIC90 (Pseudomonas aeruginosa [8]): 16 µg/mL (≈ 43.7 µM); MIC90 (Streptococcus pneumoniae [9]): 1 µg/mL (≈ 2.73 µM); MIC90 (Enterococcus faecium [10]): 0.5 µg/mL (≈ 1.37 µM); MIC90 (Staphylococcus aureus [11]): 0.25 µg/mL (≈ 0.683 µM); MIC90 (Staphylococcus aureus [12]): 0.12 µg/mL (≈ 0.328 µM); MIC90 (Staphylococcus aureus [13]): ≤ 0.06 µg/mL; MIC90 (Staphylococcus aureus [14]): ≤ 0.06 µg/mL; MIC90 (Staphylococcus aureus [15]): ≤ 0.06 µg/mL; MIC90 (Staphylococcus aureus [16]): ≤ 0.06 µg/mL; MIC90 (Staphylococcus aureus [17]): ≤ 0.06 µg/mL; MIC90 (Staphylococcus aureus [18]): 0.12 µg/mL (≈ 0.328 µM); MIC90 [19]: ≤ 0.06 µg/mL; MIC90 [20]: ≤ 0.06 µg/mL; MIC90 [21]: ≤ 0.06 µg/mL; MIC90 (Enterococcus faecalis): ≤ 0.06 µg/mL; MIC90 (Enterococcus faecium [22]): ≤ 0.06 µg/mL; MIC90 (Enterococcus faecium [23]): ≤ 0.06 µg/mL; MIC90 (Streptococcus pneumoniae [24]): 16 µg/mL (≈ 43.7 µM); MIC90 (Streptococcus pneumoniae [25]): 1 µg/mL (≈ 2.73 µM); MIC90 (Streptococcus pneumoniae [26]): 1 µg/mL (≈ 2.73 µM); MIC90 (Streptococcus pneumoniae [27]): 2 µg/mL (≈ 5.47 µM); MIC90 (Streptococcus pneumoniae [28]): 16 µg/mL (≈ 43.7 µM); MIC90 (Streptococcus pneumoniae [29]): 1 µg/mL (≈ 2.73 µM); MIC90 (Streptococcus pneumoniae [30]): 2 µg/mL (≈ 5.47 µM); MIC90 (Streptococcus pyogenes): > 16 µg/mL; MIC90 (Streptococcus agalactiae): 16 µg/mL (≈ 43.7 µM); MIC90 (Moraxella catarrhalis): ≤ 0.06 µg/mL; MIC90 (Haemophilus influenzae [31]): 0.5 µg/mL (≈ 1.37 µM); MIC90 (Haemophilus influenzae [32]): 0.25 µg/mL (≈ 0.683 µM); MIC90 [33]: 1 µg/mL (≈ 2.73 µM); MIC90 (Escherichia coli [34]): 8 µg/mL (≈ 21.9 µM); MIC90 (Escherichia coli [35]): 8 µg/mL (≈ 21.9 µM); MIC90 (Klebsiella pneumoniae [36]): 16 µg/mL (≈ 43.7 µM); MIC90 (Klebsiella pneumoniae [37]): 8 µg/mL (≈ 21.9 µM); MIC90 (Serratia marcescens): 16 µg/mL (≈ 43.7 µM); Activity (HepG2): Active; CC90 (NHDF): 16 µg/mL (≈ 43.7 µM)
